By pIC50 is commonly meant the negative decadic logarithm of the IC50, by convention in mol/L. The pEC50 is the negative decadic logarithm of the EC50, by convention in mol/L.

For 27 molecules, Ratio IC50, IC50 and EC50 results are on record in ChEMBL document CHEMBL2169879, “Design and synthesis of inhibitors of Plasmodium falciparum N-myristoyltransferase, a promising target for antimalarial drug discovery” (J Med Chem, 2012).

Test [1] is described as follows: Selectivity index, ratio of IC50 for human N-myristoyltransferase to IC50 for Plasmodium falciparum N-myristoyltransferase. The gist of the method:
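Buffer was 30 mM Tris pH 7.4 with 4% DMSO; 30 min at 37 °C. Reaction stopped with streptavidin beads at pH 4. […] Ratio is IC50(HsNMT1)/IC50(PfNMT).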

The target in test [2] is T1, Glycylpeptide N-tetradecanoyltransferase (Plasmodium falciparum (isolate 3D7), UniProt Q8ILW6).
T1 sequence (Q8ILW6 whole entry): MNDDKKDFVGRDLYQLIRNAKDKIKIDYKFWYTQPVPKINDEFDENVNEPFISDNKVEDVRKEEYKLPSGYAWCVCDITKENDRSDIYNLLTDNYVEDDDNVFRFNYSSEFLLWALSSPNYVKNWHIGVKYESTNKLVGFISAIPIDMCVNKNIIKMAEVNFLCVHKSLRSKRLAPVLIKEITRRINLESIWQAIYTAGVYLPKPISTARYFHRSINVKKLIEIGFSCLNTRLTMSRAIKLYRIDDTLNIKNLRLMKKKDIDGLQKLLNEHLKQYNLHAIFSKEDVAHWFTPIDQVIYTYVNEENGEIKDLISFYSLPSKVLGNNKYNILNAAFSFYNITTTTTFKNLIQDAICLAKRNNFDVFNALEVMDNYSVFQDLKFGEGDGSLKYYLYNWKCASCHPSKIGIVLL
The test can be described thus: Inhibition of Plasmodium falciparum N-myristoyltransferase using [3H]-myristoyl-CoA and GLYVSRLFNRLFQKK(Biotin)-NH2 as substrate after 30 mins scintillation proximity assay.

A further test deals with Plasmodium falciparum. The test can be described thus: Antiplasmodial activity against trophozoite-stage of Plasmodium falciparum 3D7 after 48 hrs by FACS analysis. Format: functional, organism-based. Particulars: 3D7, 48 h. The gist of the method: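 Synchronous late-trophozoite 3D7 cultures at 1% parasitemia and 2% hematocrit with 0.5% DMSO, exposed to inhibitor from 10 μM down to 0.31 μM for a 48 h cycle at 37 °C. Aliquots stained with diluted hydroethidine for 20 min at 37 °C, then parasitemia read by flow cytometry. Untreated parasites and uninfected RBCs served as controls. EC50 from nonlinear regression, triplicate wells.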
In general terms: In flow cytometry, cells or beads pass a laser one at a time.

The target in test [3] is T2, Glycylpeptide N-tetradecanoyltransferase 1 (Homo sapiens, UniProt P30419).
T2 sequence (P30419 whole entry): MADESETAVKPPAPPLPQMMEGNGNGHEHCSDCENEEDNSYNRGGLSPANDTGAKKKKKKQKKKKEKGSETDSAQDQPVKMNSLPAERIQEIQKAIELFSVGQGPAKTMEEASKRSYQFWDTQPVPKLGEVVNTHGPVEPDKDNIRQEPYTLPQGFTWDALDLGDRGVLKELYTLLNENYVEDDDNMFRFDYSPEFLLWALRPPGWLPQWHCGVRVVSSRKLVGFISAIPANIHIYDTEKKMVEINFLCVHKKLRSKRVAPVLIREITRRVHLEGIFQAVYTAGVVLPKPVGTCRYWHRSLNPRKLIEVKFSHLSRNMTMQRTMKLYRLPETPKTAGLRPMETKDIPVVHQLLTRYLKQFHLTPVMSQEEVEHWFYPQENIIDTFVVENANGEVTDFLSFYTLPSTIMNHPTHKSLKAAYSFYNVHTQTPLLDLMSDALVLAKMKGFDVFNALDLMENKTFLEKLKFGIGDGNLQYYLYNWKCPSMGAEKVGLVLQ
The test can be described thus: Inhibition of human N-myristoyltransferase using [3H]-myristoyl-CoA and GLYVSRLFNRLFQKK(Biotin)-NH2 as substrate after 30 mins scintillation proximity assay. A general note: In a scintillation proximity assay essentially only radioactivity close to the scintillant gives light.

The target of test [4] is Glycylpeptide N-tetradecanoyltransferase (Plasmodium vivax (strain Salvador I), UniProt A5K1A2, Y211A). The experiment in a line: Inhibition of Plasmodium vivax […] N-myristoyltransferase Y211A mutant using [3H]-myristoyl-CoA and GLYVSRLFNRLFQKK(Biotin)-NH2 as substrate after 30 mins scintillation proximity assay. The gist of the method:
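Purified NMT per 100 µL well: PfNMT 9.4 ng, PvNMT 4.8 ng, PvNMT Y211A 19.2 ng. Each well also held 62.5 nM [3H]-myristoyl-CoA and 500 nM biotinylated peptide in pH 7.4 Tris buffer with 4% DMSO. Incubation ran 30 min at 37°C. Reactions were stopped with streptavidin beads at pH 4 and counted after overnight settling. Inhibitor ranged 500 µM–2 nM. IC50 came from nonlinear regression, in duplicate.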

Test [5] can be described thus: Inhibition of Plasmodium vivax wild type N-myristoyltransferase using [3H]-myristoyl-CoA and GLYVSRLFNRLFQKK(Biotin)-NH2 as substrate after 30 mins scintillation proximity assay.
Test [6] has as its target Glycylpeptide N-tetradecanoyltransferase 1 (Homo sapiens, UniProt P30419, Y296A). The test can be described thus: Inhibition of human N-myristoyltransferase Y296A mutant using [3H]-myristoyl-CoA and GLYVSRLFNRLFQKK(Biotin)-NH2 as substrate after 30 mins scintillation proximity assay.

pEC50, pIC50: −log10 of the molar value.

Chain of Glycylpeptide N-tetradecanoyltransferase (Plasmodium vivax (strain Salvador I), UniProt A5K1A2, Y211A) (A5K1A2 whole entry Y211A): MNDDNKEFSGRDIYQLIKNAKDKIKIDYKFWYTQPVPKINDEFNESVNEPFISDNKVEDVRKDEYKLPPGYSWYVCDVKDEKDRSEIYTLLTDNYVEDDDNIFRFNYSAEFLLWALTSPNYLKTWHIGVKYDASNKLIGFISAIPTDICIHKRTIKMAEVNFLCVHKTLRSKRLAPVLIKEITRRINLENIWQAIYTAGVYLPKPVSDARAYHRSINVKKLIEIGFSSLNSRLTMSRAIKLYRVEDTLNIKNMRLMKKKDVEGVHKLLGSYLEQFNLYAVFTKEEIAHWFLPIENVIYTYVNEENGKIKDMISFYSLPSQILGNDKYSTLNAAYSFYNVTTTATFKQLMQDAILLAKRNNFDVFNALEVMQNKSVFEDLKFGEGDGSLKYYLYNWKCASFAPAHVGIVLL
Chain of Glycylpeptide N-tetradecanoyltransferase 1 (Homo sapiens, UniProt P30419, Y296A) (P30419 whole entry Y296A): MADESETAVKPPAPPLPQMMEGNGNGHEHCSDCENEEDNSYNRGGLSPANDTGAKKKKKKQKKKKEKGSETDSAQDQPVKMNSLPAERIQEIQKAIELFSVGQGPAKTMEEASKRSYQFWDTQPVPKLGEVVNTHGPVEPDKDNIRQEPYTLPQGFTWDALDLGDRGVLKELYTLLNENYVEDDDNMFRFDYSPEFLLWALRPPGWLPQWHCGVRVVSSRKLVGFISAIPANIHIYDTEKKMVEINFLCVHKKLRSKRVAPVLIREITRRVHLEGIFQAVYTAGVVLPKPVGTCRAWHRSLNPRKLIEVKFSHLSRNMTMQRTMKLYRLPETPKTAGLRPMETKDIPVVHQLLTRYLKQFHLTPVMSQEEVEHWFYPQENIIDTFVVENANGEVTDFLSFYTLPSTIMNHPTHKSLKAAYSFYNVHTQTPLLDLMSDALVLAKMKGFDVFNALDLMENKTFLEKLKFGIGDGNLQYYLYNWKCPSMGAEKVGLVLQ

As for `Cc1c(C(=O)c2ccccc2)oc2cccc(OC3CCNCC3)c12`, the Ratio IC50 in test [1] is greater than 5. This molecule gave a pIC50 in test [2] of 4.66. Also, in the test with Plasmodium falciparum, the pEC50 was 5.28. For `Cc1c(C(=O)OCC2CCCCC2)oc2cccc(OC3CCNCC3)c12`, the pIC50 in test [2] was 5.01. The same measure, in the same setting: to `Cc1c(C(=O)OCCCc2ccccc2)oc2cccc(OC3CCNCC3)c12` belongs 4.44; to `Cc1c(/C=C\c2ccccc2)oc2cccc(OC3CCNCC3)c12`, 4.14. Consider `Cc1c(C(=O)Oc2ccccc2)oc2cccc(OC3CCNCC3)c12`, for which the Ratio IC50 in test [1] was greater than 20. In test [2], the pIC50 was 4.61. Further, the pEC50 in the test with Plasmodium falciparum is 5.00. Turning to `Cc1c(C(=O)OCc2ccccc2)oc2cccc(OC3CCNCC3)c12`, the Ratio IC50 in test [1] is greater than 400. For the same molecule, the pIC50 was 6.57 in test [2] and less than 4.00 in test [3]. In addition, the pEC50 with Plasmodium falciparum is 5.92. For the molecule `CCOC(=O)c1oc2cccc(OC3CCNCC3)c2c1C`, the values for the pIC50 in test [2] and in test [3] were 4.78 and less than 3.70, respectively. The pEC50 in the test on Plasmodium falciparum was 4.82. For the molecule `Cc1c(C(=O)Nc2ccccc2)oc2cccc(OC3CCNCC3)c12`, the Ratio IC50 in test [1] is greater than 10. In test [2], the pIC50 was 4.54. The molecule further gave a pEC50 in the test on Plasmodium falciparum of 5.28. Consider `Cc1c(C(=O)CCc2ccccc2)oc2cccc(OC3CCNCC3)c12`, for which the Ratio IC50 in test [1] was greater than 20. Besides, in the test with Plasmodium falciparum, the pEC50 is 5.40.

In test [2], `Cc1c(CCc2ccccc2)oc2cccc(OC3CCNCC3)c12` had a pIC50 of 3.88.

Take `Cc1c(C(=O)NC(C)C)oc2cccc(OC3CCNCC3)c12`: the pIC50 in test [2] is less than 3.70. Same read-out and setting: to `Cc1c(C(=O)NC2CCCCC2)oc2cccc(OC3CCNCC3)c12` belongs less than 4.00. Regarding `Cc1c(/C=C/c2ccccc2)oc2cccc(OC3CCNCC3)c12`, in test [1], the Ratio IC50 is greater than 10. Besides, the pIC50 in test [2] is 4.58. Taken in the same sequence, the figures for `Cc1c(-c2nc(-c3ccccc3)no2)oc2cccc(OC3CCNCC3)c12` were greater than 12 and 4.75. As to `Cc1c(C(=O)NCc2cccc3ccccc23)oc2cccc(OC3CCNCC3)c12`, the Ratio IC50 in test [1] is 28. This molecule also had a pEC50 in the test on Plasmodium falciparum of 5.62.

With `Cc1c(COCc2ccccc2)oc2cccc(OC3CCNCC3)c12`, the Ratio IC50 in test [1] was found to be 14. Moreover, the pIC50 in test [2] was 5.15. Besides, the pEC50 with Plasmodium falciparum was 5.35.

As for `Cc1c(C(=O)NCc2ccccc2)oc2cccc(OC3CCNCC3)c12`, the pIC50 in test [2] was 4.89.

For the molecule `Cc1c(C(=O)OCCc2ccccc2)oc2cccc(OC3CCNCC3)c12`, the pIC50 in test [2] was 5.39. Regarding `O=S(=O)(Cc1ccccc1)c1cc2c(OC3CCNCC3)cccc2o1`, the pIC50 in test [2] was less than 3.70. Turning to `Cc1c(COc2ccccc2)oc2cccc(OC3CCNCC3)c12`, in test [1], the Ratio IC50 is greater than 16. Besides, in test [2], the pIC50 is 5.18. In the case of `Cc1c(-c2nc(Cc3ccccc3)no2)oc2cccc(OC3CCNCC3)c12`, the pIC50 in test [4] was 4.78; in test [5], 5.21. Moreover, in the test with Plasmodium falciparum, the pEC50 was 5.68. As to `CCOC(=O)c1oc2cccc(OCCCNCc3cccnc3)c2c1C`, the pIC50 in test [2] was 4.29; in test [3] it was less than 3.00.

`COc1cccc(COC(=O)c2oc3cccc(OC4CCNCC4)c3c2C)c1`: the pIC50 in test [4] was 5.57; in test [6] it was 5.00; in test [3], 4.35. Take `c1ccc(CSc2cc3c(OC4CCNCC4)cccc3o2)cc1`: the pIC50 in test [2] is 4.42. On to `Cc1c(C(=O)/C=C/c2ccccc2)oc2cccc(OC3CCNCC3)c12`, for which the Ratio IC50 in test [1] was 14. Besides, the pIC50 in test [2] was 5.46. Further, the pEC50 in the test with Plasmodium falciparum was 5.60. In turn, `Cc1c(C(=O)OCc2cccc3ccccc23)oc2cccc(OC3CCNCC3)c12` showed a pIC50 in test [2] of 5.85. Regarding `CCCCc1c(C)nc2ccc(OC)cc2c1SCCC#N`, the pIC50 is 3.82 in test [4] and 4.49 in test [5].
